Measured values from ChEMBL document CHEMBL1921724, “In search of a cytostatic agent derived from the alkaloid lycorine: synthesis and growth inhibitory properties of lycorine derivatives” (Bioorg Med Chem, 2011).

How the values were obtained:
MCF7 = assay: Growth inhibition of human MCF7 cells after 72 hrs by MTT assay; type: functional; conditions: MCF7, 72 h
[1] = Chemical stability of the compound at pH 5 to 7.4; type: physicochemical; conditions: buffer
A549 = assay: Growth inhibition of pro-apoptotic stimuli-resistant human A549 cells after 72 hrs by MTT assay; type: functional; conditions: A549, 72 h
Procedure, shortened: (§1)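 Cells seeded at 10,000 to 40,000 cells/mL depending on cell type and allowed to attach for 24 h. They were then cultured 72 h with or without compound (untreated control). Living cells were measured by MTT reduction to formazan, read at 570 nm against a 630 nm reference. GI50 was derived from the growth levels.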

[2] = Growth inhibition of pro-apoptotic stimuli-resistant human U373 cells after 72 hrs by MTT assay; type: functional, U-373MG ATCC; conditions: U373 MG; procedure, shortened: as §1
SK-MEL-28 = assay: Growth inhibition of pro-apoptotic stimuli-resistant human SK-MEL-28 cells after 72 hrs by MTT assay; type: functional; conditions: SK-MEL-28, 72 h; procedure, shortened: as §1
[3] = Growth inhibition of pro-apoptotic stimuli-sensitive human Hs683 cells after 72 hrs by MTT assay; type: functional; conditions: Hs 683, 72 h; procedure, shortened: as §1
T98G = assay: Growth inhibition of pro-apoptotic stimuli-resistant human T98G cells after 72 hrs by MTT assay; type: functional; procedure, shortened: as §1
B16-F10 = assay: Growth inhibition of pro-apoptotic stimuli-sensitive mouse B16F10 cells after 72 hrs by MTT assay; type: functional; conditions: B16-F10, 72 h; procedure, shortened: as §1
PC-3 = assay: Growth inhibition of human PC3 cells after 72 hrs by MTT assay; type: functional; conditions: PC-3, 72 h
[4] = Ratio of lycorine GI50 to compound GI50 for pro-apoptotic stimuli-resistant human U373 cells after 72 hrs by MTT assay; type: functional, U-373MG ATCC

Row | GI50 (MCF7) [µM] | Stability [1] [days] | GI50 (A549) [µM] | GI50 (SK-MEL-28) [µM] | GI50 (B16-F10) [µM] | GI50 (PC-3) [µM] | Structure (SMILES) | GI50 [2] [µM] | GI50 [3] [µM] | GI50 (T98G) [µM] | RatioGI50 [4]
1 | 30 | 3 | 14 | 30 | 21 | 22 | CCCCCCCC/C=C\CCCCCCCC(=O)O[C@H]1[C@H]2c3cc4c(cc3CN3CCC(=C[C@@H]1O)[C@H]23)OCO4 | 4 | 14 | 0.8 | 
2 | 21 | 3 | 15 | 25 | 18 | 19 | CC/C=C\C/C=C\C/C=C\C/C=C\C/C=C\C/C=C\CCC(=O)O[C@H]1[C@H]2c3cc4c(cc3CN3CCC(=C[C@@H]1O)[C@H]23)OCO4 | 8 | 20 | 3 | 
3 | 0.2 |  | 4 | 6 | 4 | 1 | C=CCO[C@H]1[C@H]2c3cc4c(cc3CN3CCC(=C[C@@H]1OCC=C)[C@H]23)OCO4 [DIALLYLLYCORINE] | 0.03 | 2 | 4 | 100
